Molecules are shown by their SMILES.

In series [1] the test system is Liver. As to the kind of experiment: Biodistribution in ddY mouse liver assessed per gram of tissue at 14.8 kBq, iv after 5 mins. It counts as ADME, organism-based. To be noted: in vivo. A digest of the protocol:
(§1)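 Killed at set times after injection; organs and blood removed, weighed, gamma counted. Data as % injected dose per gram tissue, mean SD, n = 5–6.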

Series [2] relates to Stomach. As to the kind of experiment: Biodistribution in ddY mouse stomach assessed per gram of tissue at 14.8 kBq, iv after 30 mins. It counts as ADME, organism-based. To be noted: in vivo, 0.5 h. In short, it runs like this: (§2)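 Radioiodinated tracer (14.8 kBq) injected via tail vein into male ddY mice (6 weeks, 30–35 g). Organs removed at set times after injection, weighed and gamma-counted; uptake expressed as % injected dose per gram tissue, mean ± SD, n = 5–6.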

The subject of series [3] is Liver. As to the kind of experiment: Biodistribution in ddY mouse liver assessed per gram of tissue at 14.8 kBq, iv after 180 mins. It counts as ADME, organism-based. As to conditions: in vivo, 3 h. A digest of the protocol:
as §1

Series [4] concerns Pancreas. As to the kind of experiment: Biodistribution in ddY mouse pancreas assessed per gram of tissue at 14.8 kBq, iv after 0.5 mins. It counts as ADME, organism-based. To be noted: in vivo. In short, it runs like this:
as §2

The subject of series [5] is Stomach. As to the kind of experiment: Biodistribution in ddY mouse stomach assessed per gram of tissue at 14.8 kBq, iv after 0.5 mins. It counts as ADME, organism-based. To be noted: in vivo. A digest of the protocol:
as §2

Series [6] has as its system Stomach. As to the kind of experiment: Biodistribution in ddY mouse stomach assessed per gram of tissue at 14.8 kBq, iv after 5 mins. In kind it is ADME, organism-based. As to conditions: in vivo. A digest of the protocol: as §2
For another series, the system named is Kidney. As to the kind of experiment: Biodistribution in ddY mouse kidney assessed per gram of tissue at 14.8 kBq, iv after 0.5 mins. It counts as ADME, organism-based. As to conditions: in vivo. In short, it runs like this: as §1
Series [7] concerns Intestine. As to the kind of experiment: Biodistribution in ddY mouse intestine assessed per gram of tissue at 14.8 kBq, iv after 180 mins. It counts as ADME, organism-based. To be noted: in vivo, 3 h. In short, it runs like this: as §1
Series [8] has as its system Brain. As to the kind of experiment: Biodistribution in ddY mouse brain assessed per gram of tissue at 14.8 kBq, iv after 60 mins. It counts as ADME, organism-based. As to conditions: in vivo, 1 h. In short, it runs like this:
as §1

Series [9] has as its system Brain. As to the kind of experiment: Biodistribution in ddY mouse brain assessed per gram of tissue at 14.8 kBq, iv after 30 mins. It counts as ADME, organism-based. To be noted: in vivo, 0.5 h. In short, it runs like this:
as §1

Series [10] deals with Brain. As to the kind of experiment: Biodistribution in ddY mouse brain assessed per gram of tissue at 14.8 kBq, iv after 360 mins. In kind it is ADME, organism-based. As to conditions: in vivo, 6 h. A digest of the protocol:
as §1

Series [11] relates to Lung. As to the kind of experiment: Biodistribution in ddY mouse lung assessed per gram of tissue at 14.8 kBq, iv after 0.5 mins. It counts as ADME, organism-based. As to conditions: in vivo. A digest of the protocol: as §2
The subject of series [12] is Stomach. As to the kind of experiment: Biodistribution in ddY mouse stomach assessed per gram of tissue at 14.8 kBq, iv after 60 mins. It counts as ADME, organism-based. To be noted: in vivo, 1 h. In short, it runs like this:
as §2

The test system of series [13] is Blood. As to the kind of experiment: Biodistribution in ddY mouse blood assessed per gram of tissue at 14.8 kBq, iv after 0.5 mins. In kind it is ADME, organism-based. As to conditions: in vivo. In short, it runs like this:
as §1

The test system of series [14] is Spleen. As to the kind of experiment: Biodistribution in ddY mouse spleen assessed per gram of tissue at 14.8 kBq, iv after 30 mins. To be noted: in vivo, 0.5 h. In kind it is ADME, organism-based. In short, it runs like this:
as §2

In series [15] the test system is Intestine. As to the kind of experiment: Biodistribution in ddY mouse intestine assessed per gram of tissue at 14.8 kBq, iv after 5 mins. As to conditions: in vivo. It counts as ADME, organism-based. A digest of the protocol:
as §1

Series [16] relates to Intestine. As to the kind of experiment: Biodistribution in ddY mouse intestine assessed per gram of tissue at 14.8 kBq, iv after 60 mins. It counts as ADME, organism-based. To be noted: in vivo, 1 h. In short, it runs like this:
as §1

Series [17] concerns Spleen. As to the kind of experiment: Biodistribution in ddY mouse spleen assessed per gram of tissue at 14.8 kBq, iv after 60 mins. In kind it is ADME, organism-based. To be noted: in vivo, 1 h. A digest of the protocol:
as §2

Another series concerns Heart. As to the kind of experiment: Biodistribution in ddY mouse heart assessed per gram of tissue at 14.8 kBq, iv after 0.5 mins. As to conditions: in vivo. It counts as ADME, organism-based. In short, it runs like this: as §1
The subject of series [18] is Lung. As to the kind of experiment: Biodistribution in ddY mouse lung assessed per gram of tissue at 14.8 kBq, iv after 360 mins. In kind it is ADME, organism-based. As to conditions: in vivo, 6 h. A digest of the protocol:
as §2

In series [19] the test system is Blood. As to the kind of experiment: Biodistribution in ddY mouse blood assessed per gram of tissue at 148 kBq, iv after 180 mins in presence of 50 mg/kg, iv of cyclosporin A administered 30 mins before compound challenge (reference value: 0.78 +/- 0.27 %). To be noted: in vivo, 3 h. Set-up: dose 50 mg/kg, route intravenous. It counts as ADME, organism-based.
Series [20] has as its system Pancreas. As to the kind of experiment: Biodistribution in ddY mouse pancreas assessed per gram of tissue at 14.8 kBq, iv after 5 mins. As to conditions: in vivo. In kind it is ADME, organism-based. A digest of the protocol:
as §2

The subject of series [21] is Blood. As to the kind of experiment: Biodistribution in ddY mouse blood assessed per gram of tissue at 148 kBq, iv after 180 mins in presence of 200 mg/kg, iv of probenecid administered 30 mins before compound challenge (reference value: 0.46 +/- 0.07 %). Set-up: dose 200 mg/kg, route intravenous. To be noted: in vivo, 3 h. In kind it is ADME, organism-based.
The subject of series [22] is Liver. As to the kind of experiment: Biodistribution in ddY mouse liver assessed per gram of tissue at 148 kBq, iv after 180 mins in presence of 200 mg/kg, iv of probenecid administered 30 mins before compound challenge (reference value: 19.13 +/- 2.09 %). As to conditions: in vivo, 3 h.

Take `Oc1ccc2nc(CN3CCC(Cc4ccc([125I])cc4)CC3)[nH]c2c1`: the Drug uptake in the series with Liver [1] stood at 25.03 % ID/g; in the series with Stomach [2] it was 2.54 % ID/g; in the series on Liver [3] it was 32.22 % ID/g; in the series on Pancreas [4], 0.49 % ID/g; in the series with Stomach [5], 0.72 % ID/g; in the series with Stomach [6], 1.93 % ID/g. For the same compound, the Drug uptake in the series with Kidney is given as 5.35 % ID/g; with Intestine [7] it was 4.55 % ID/g; in the series on Brain [8], 0.48 % ID/g; in the series with Brain [9], 0.44 % ID/g; in the series on Brain [10], 0.55 % ID/g; in the series on Lung [11], 6.6 % ID/g. In addition, the Drug uptake is 2.16 % ID/g in the series on Stomach [12]; 3.22 % ID/g in the series on Blood [13]; 5.91 % ID/g with Spleen [14]; 1.83 % ID/g in the series on Intestine [15]; 2.35 % ID/g in the series with Intestine [16]; 4.65 % ID/g with Spleen [17]. Moreover, the Drug uptake was 1.47 % ID/g in the series with Heart; 3.44 % ID/g in the series with Lung [18]; 0.52 % ID/g in the series on Blood [19]; 5.74 % ID/g in the series on Pancreas [20]; 0.41 % ID/g in the series on Blood [21]; 20 % ID/g with Liver [22].

The values above are taken from ChEMBL document CHEMBL1268917, “Synthesis and biological evaluation of radio-iodinated benzimidazoles as SPECT imaging agents for NR2B subtype of NMDA receptor” (Bioorg Med Chem, 2010).
